Source: PubChem BioAssay
The source made the active and inactive calls. Rule as the data show it, unless noted: active = inhibition above about 31%; inactive = the rest.

Legend:
[1] = HUVEC growth inhibition – cell-based, human, primary screen (AID 575;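 active = viability at or below 30% in both replicate assays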;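 also: 100% = median of untreated cell wells with 0.1% DMSO on each plate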); conditions: HUVEC proliferation, CellTiter-Glo luminescence, 72 h; at 10 µM; stronger effect = lower value
Procedure, shortened: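 Test system – primary HUVEC, no more than 12 passages · Dosing – one dose, 10 µM final, 0.1% DMSO · Times – 72 h treatment at 37 °C · Measured by – ATP-based CellTiter-Glo luminescent read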

[2] = H69AR cell proliferation blockers – human, duplicate replicates, primary screen (AID 580;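 active = viability at or under a set limit in both replicates, limit being median viability minus 3 SD, cut at about 48% in these data, passing the limit was not always enough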;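 also: 100% = mean luminescence of untreated wells and 0% = no signal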); conditions: H69AR lung tumor cells viability, ATP luminescence, 72 h; at 10 µM; stronger effect = lower value
[3] = MRP1 drug-resistance reversers in H69AR cells – cell-based, doxorubicin co-treatment, pilot screen (AID 601;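 active = viability loss from added drug above about 55%, and viability with drug at most 40%, in both replicates, limit read from the data, passing the limit was not always enough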); conditions: CellTiter-Glo, 72 h, at 10 µM; for differential viability (reversal): stronger effect = higher value
[4] = yeast transport mutant growth inhibition pilot in 384-well plates, post-Golgi transport modulator project (AID 636); conditions: absorbance 615 nm, about 18 h, stronger effect = higher value
[5] = growth suppression of yeast trafficking mutant, preliminary HTS, modulators of trafficking downstream of Golgi apparatus project, 1536-format plate, OD 615 nm (AID 637; in the data active = inhibition above about 30%); conditions: yeast transport mutant growth, absorbance 615 nm, 18 h; stronger effect = higher value
[6] = H69AR cells + 2 uM doxorubicin, measured here: viability with 2 uM doxorubicin, stronger effect = lower value
[7] = H69AR cells, compound alone cytotoxicity

| SMILES | viability [1] | viability [2] | differential viability (reversal) ([3]; H69AR cells + 2 uM doxorubicin) | viability [3, 6] [%] | viability [3, 7] [%] | inhibition [4] | inhibition [5] |
| --- | --- | --- | --- | --- | --- | --- | --- |
| O=C(c1ccc2c(c1)OCO2)N1CCNc2ccccc2C1 | 90.4% (inactive) | 99.6% (inactive) | 11.9% (inactive) | 87.7 | 99.6 | 0.65% (inactive) | 3.17% (inactive) |
| Cc1cc(C)n(CCCNC(=O)c2ccc(S(=O)(=O)NCc3ccco3)cc2)n1 | 97.6% (inactive) | 94.2% (inactive) | 7.31% (inactive) | 86.9 | 94.2 | -3.77% (inactive) | 3.17% (inactive) |
| O=C(c1ccc(CNS(=O)(=O)c2cccc(C(F)(F)F)c2)cc1)N1CCOCC1 | 102% (inactive) | 92.9% (inactive) | 12% (inactive) | 80.9 | 92.9 | -8.67% (inactive) | 1.43% (inactive) |
| C=CCn1c(=S)[nH]c2nc3c(cc2c1=O)COC(C)(C)C3 | 90% (inactive) | 77.8% (inactive) | 5.84% (inactive) | 72 | 77.8 | -5.06% (inactive) | 2.86% (inactive) |
| O=C(Nc1nc(-c2ccc(S(=O)(=O)N3CCCC3)cc2)cs1)C1COc2ccccc2O1 (stereo unspecified) | 79.1% (inactive) | 90.3% (inactive) | -1.52% (inactive) | 91.8 | 90.3 | -3.73% (inactive) | -6.83% (inactive) |
| Cc1cccc2c1nc(-c1ccccc1)n1cnnc21 | 92.3% (inactive) | 86.7% (inactive) | -8.59% (inactive) | 95.3 | 86.7 | 1.2% (inactive) | -6.19% (inactive) |
| O=C(Nc1ccccc1C(=O)N1CCOCC1)C1CCC(=O)N1C1CCCC1 (stereo unspecified) | 108% (inactive) | 95% (inactive) | -0.755% (inactive) | 95.7 | 95 | -8.8% (inactive) | -3.97% (inactive) |
| CC(CN1CCCCC1)OC(=O)c1ccc(Cl)cc1Cl (stereo unspecified) | 96.7% (inactive) | 92.9% (inactive) | 7.05% (inactive) | 85.9 | 92.9 | 0.53% (inactive) | -3.65% (inactive) |
| Cc1ccc(NC(=O)CC2Nc3ccccc3NC2=O)cc1Cl (stereo unspecified) | 10.1% (active) | 27.8% (active) | -17.1% (inactive) | 44.9 | 27.8 | -1.17% (inactive) | -3.49% (inactive) |
| C/C(=N\O)c1ccc2c3c([nH]c2c1)CCCC3 | 25.3% (active) | 88.1% (inactive) | -8.65% (inactive) | 96.8 | 88.1 | -3.77% (inactive) | -0.16% (inactive) |
| CN(C)C(CNc1nnnn1-c1ccccc1)c1ccco1 (stereo unspecified) | 79.2% (inactive) | 77.4% (inactive) | 5% (inactive) | 72.4 | 77.4 | -3.77% (inactive) | 1.11% (inactive) |
| COc1ccc(NC(=O)N2CCC(O)(c3cccnc3)CC2)c(OC)c1 | 83.6% (inactive) | 98.4% (inactive) | 12.3% (inactive) | 86.1 | 98.4 | -1.43% (inactive) | -1.11% (inactive) |
| c1ccc2c(c1)c1c3n2CCNC3CCC1 (stereo unspecified) | 91.1% (inactive) | 91.4% (inactive) | 4.74% (inactive) | 86.7 | 91.4 | -4.13% (inactive) | 0% (inactive) |
| CN(CCCC(=O)Nc1ccncc1)S(=O)(=O)c1ccc(Cl)cc1 | 56.2% (inactive) | 89% (inactive) | -14.6% (inactive) | 104 | 89 | 0.65% (inactive) | -5.87% (inactive) |
| CC1CCCC(NC(=O)CN2CCN(Cc3ccc(Cl)cc3)C2=O)C1C (stereo unspecified) | 108% (inactive) | 103% (inactive) | 16.2% (inactive) | 86.4 | 103 | -1.43% (inactive) | 4.92% (inactive) |
| CC(C)(C)C1CCc2c(sc3c2C(=O)NC(c2ccco2)N3)C1 (stereo unspecified) | 72.5% (inactive) | 88.5% (inactive) | -10.4% (inactive) | 98.9 | 88.5 | 1.97% (inactive) | -0.16% (inactive) |
| CSC1=C(C#N)C(c2ccc(C)cc2)C2=C(CCCC2=O)N1 (stereo unspecified) | 91.3% (inactive) | 77.6% (inactive) | 10.1% (inactive) | 67.5 | 77.6 | -2.99% (inactive) | -0.95% (inactive) |
| CC(C)[C@H](NC(=O)OC(C)(C)C)c1nnc(S(=O)(=O)Cc2c(F)cccc2Cl)o1 | 69.5% (inactive) | 1.65% (active) | 0.065% (inactive) | 1.58 | 1.65 | -2.76% (inactive) | 9.02% (inactive) |
| Cc1cc(C(=O)N2CCN(C(c3ccccc3)c3ccccc3)CC2)no1 | 121% (inactive) | 89.1% (inactive) | 3.42% (inactive) | 85.7 | 89.1 | -6.18% (inactive) | 0.16% (inactive) |

| SMILES | viability [1] | viability [2] | differential viability (reversal) ([3]; H69AR cells + 2 uM doxorubicin) | viability [3, 6] [%] | viability [3, 7] [%] | inhibition [4] | inhibition [5] |
| --- | --- | --- | --- | --- | --- | --- | --- |
| CCOC(=O)C1C(=O)OC(C)(C)C1C(C)C(=O)c1ccc(OC)cc1 (stereo unspecified) | 112% (inactive) | 96% (inactive) | 3.24% (inactive) | 92.7 | 96 | -0.39% (inactive) | 18.6% (inactive) |
| O=C(Cc1c[nH]c2ccccc12)N1CCc2ccccc21 | 88.9% (inactive) | 80.7% (inactive) | 13.1% (inactive) | 67.5 | 80.7 | -2.99% (inactive) | -2.86% (inactive) |
| S=c1[nH]nc(COc2ccccc2)n1C1CCCCC1 | 89.5% (inactive) | 81.6% (inactive) | 22.4% (inactive) | 59.2 | 81.6 | -0.39% (inactive) | 6.35% (inactive) |
| COCCn1c(N)c(C(=O)Nc2sc3c(c2C(=O)OC)CCCC3)c2nc3ccccc3nc21 | 82.6% (inactive) | 92.3% (inactive) | -0.35% (inactive) | 92.7 | 92.3 | -4.42% (inactive) | 3.65% (inactive) |
| Cc1cc(C)c(S(=O)(=O)N(C)CC(N)=O)c(C)c1 | 95% (inactive) | 91.7% (inactive) | -12.6% (inactive) | 104 | 91.7 | 2.37% (inactive) | -4.13% (inactive) |
| CSc1cccc(NC(=O)C2CCN(S(C)(=O)=O)CC2)c1 | 107% (inactive) | 90.3% (inactive) | 0.77% (inactive) | 89.6 | 90.3 | -4.08% (inactive) | 2.06% (inactive) |
| O=C(Nc1nnc(C2CCCCC2)s1)c1cccs1 | 102% (inactive) | 93.2% (inactive) | 10.4% (inactive) | 82.9 | 93.2 | 0% (inactive) | -3.81% (inactive) |
| COc1ccc(OC)c(S(=O)(=O)NCCO)c1 | 87.5% (inactive) | 95.2% (inactive) | 14.5% (inactive) | 80.7 | 95.2 | -2.34% (inactive) | 6.35% (inactive) |
| CC(CN1CCOCC1)(NS(=O)(=O)c1ccccc1)c1ccccc1 (stereo unspecified) | 106% (inactive) | 95.9% (inactive) | 9.75% (inactive) | 86.2 | 95.9 | -1.56% (inactive) | 0.95% (inactive) |
| CC1CC(=O)c2cnc(NCC3CCCO3)nc2C1 (stereo unspecified) | 103% (inactive) | 87.3% (inactive) | 4.31% (inactive) | 83 | 87.3 | -6.8% (inactive) | 6.03% (inactive) |
| O=C(CCn1c(=O)c2sccc2n(CC(=O)NCc2ccco2)c1=O)NCc1ccccc1 | 93.6% (inactive) | 96.9% (inactive) | 4.46% (inactive) | 92.5 | 96.9 | -0.65% (inactive) | -1.59% (inactive) |
| COc1cccc(C(=O)Nc2cc(NC(=O)c3ccco3)ccc2OC)c1 | 69.1% (inactive) | 80.6% (inactive) | 2.75% (inactive) | 77.8 | 80.6 | -3.64% (inactive) | -2.22% (inactive) |
| CCOC(=O)C1CCCn2c1nc1sc3c(c1c2=O)CCCC3 (stereo unspecified) | 86.1% (inactive) | 89.1% (inactive) | -9.13% (inactive) | 98.3 | 89.1 | 0.27% (inactive) | -4.6% (inactive) |
| Cn1c(=O)c(NC(=O)c2ccccc2)c2n(c1=S)CCCCC2 | 104% (inactive) | 90.8% (inactive) | -6.87% (inactive) | 97.6 | 90.8 | -2.99% (inactive) | 3.65% (inactive) |
| N#CCc1nc(CSc2nc3ccccc3s2)cs1 | 99.1% (inactive) | 91.3% (inactive) | 8.82% (inactive) | 82.4 | 91.3 | -1.04% (inactive) | 3.02% (inactive) |
| Cc1ccc(S(=O)(=O)NCCCNC(=O)N2CCOCC2)cc1 | 100% (inactive) | 106% (inactive) | 13.5% (inactive) | 92.4 | 106 | -1.05% (inactive) | 3.81% (inactive) |
| COc1ccc(Cl)cc1-c1n[nH]c(=S)o1 | 86.9% (inactive) | 95.5% (inactive) | 13.7% (inactive) | 81.8 | 95.5 | -6.4% (inactive) | -1.27% (inactive) |
| COC(=O)Cc1c(C)c2ccc(OCC(=O)N3CCOCC3)cc2oc1=O | 107% (inactive) | 100% (inactive) | 12.4% (inactive) | 87.8 | 100 | -4.67% (inactive) | 17% (inactive) |
| CCCN(CCC)c1nc2ccccc2n2c(C)nnc12 | 85.3% (inactive) | 81.1% (inactive) | -4.65% (inactive) | 85.8 | 81.1 | -1.45% (inactive) | 8.1% (inactive) |
